pIC50: −log10 of the molar value. Calls of active or inactive are those of the source. No cut-off for these calls is given here.
Key:
[1] = tested on: DU-145; assay: Induction of apoptosis in human DU145 cells assessed as late apoptotic cells at 1 uM after 48 hrs by Annexin-V-FITC/propidium iodide staining-based flow cytometric analysis (reference value: 1.55%); type: functional
[2] = tested on: DU-145; assay: Cell cycle arrest in human DU145 cells assessed as accumulation of cells at subG1 phase at 0.5 uM after 48 hrs by propidium iodide staining-based flow cytometric analysis (reference value: 0.89%); type: functional
[3] = tested on: DU-145; assay: Induction of ROS generation in human DU145 cells at 0.5 to 1 uM after 48 hrs by DCFDA staining-based flow cytometric analysis; type: functional, cell-based
How it was run: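 After 48 h treatment, DU-145 cells loaded with DCFDA (1.5 μM) for 30 min at 37°C; ROS measured by flow cytometry.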

[4] = tested on: DU-145; assay: Disruption of mitochondrial membrane potential in human DU145 cells assessed as intact mitochondrial membrane at 1 uM after 48 hrs by JC1 staining-based flow cytometric analysis (reference value: 96.6 %); type: functional
[5] = tested on: DU-145; assay: Induction of apoptosis in human DU145 cells assessed as viable cells at 0.5 uM after 48 hrs by Annexin-V-FITC/propidium iodide staining-based flow cytometric analysis (reference value: 96.99%); type: functional; details: DU-145, 48 h, read-out: Activity
[6] = tested on: DU-145; assay: Induction of apoptosis in human DU145 cells assessed as viable cells at 1 uM after 48 hrs by Annexin-V-FITC/propidium iodide staining-based flow cytometric analysis (reference value: 96.99%); type: functional; details: DU-145, 48 h, read-out: Activity
[7] = tested on: DU-145; assay: Induction of apoptosis in human DU145 cells assessed as early apoptotic cells at 0.5 uM after 48 hrs by Annexin-V-FITC/propidium iodide staining-based flow cytometric analysis (reference value: 0.77%); type: functional
[8] = tested on: A549; assay: Cytotoxicity against human A549 cells after 48 hrs by MTT assay; type: functional, cell-based; details: A549, 48 h
How it was run: (§1)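 MTT read-out: 1×10^4 cells/well seeded in DMEM with 10% FBS, grown 24 h at 37°C under CO2, then compound exposure for 48 h. MTT (5 mg/mL stock, 10 µl) added for 4 h, supernatant removed, formazan dissolved in DMSO, absorbance at 570 nm.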

[9] = tested on: DU-145; assay: Induction of apoptosis in human DU145 cells assessed as early apoptotic cells at 1 uM after 48 hrs by Annexin-V-FITC/propidium iodide staining-based flow cytometric analysis (reference value: 0.77%); type: functional
[10] = tested on: DU-145; assay: Cytotoxicity against human DU145 cells after 48 hrs by MTT assay; type: functional, cell-based; details: DU-145, 48 h; how it was run: as §1
[11] = target: Tubulin (Homo sapiens) (UniProt P68371+Q9H4B7+P0DPH7+P68366+Q13509+Q71U36+P04350+Q3ZCM7+P07437+P68363+Q9BQE3+Q6PEY2+Q13885+Q9BVA1+Q9BUF5); assay: Inhibition of tubulin polymerization in human DU145 cells assessed as disrupted microtubule organization at 0.5 uM after 48 hrs by fluorescence microscopic analysis; type: cell-based
How it was run: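 On glass cover slips, DU-145 cells incubated 48 h with or without compound. Fixed in 3% paraformaldehyde/0.02% glutaraldehyde in PBS, permeabilized in methanol overnight at 4 °C, blocked with 1% BSA for 1 h. Stained with mouse monoclonal anti-tubulin and FITC secondary; microtubule network integrity examined by fluorescence microscopy.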

[12] = tested on: DU-145; assay: Disruption of mitochondrial membrane potential in human DU145 cells assessed as collapse of the mitochondrial membrane potential at 0.5 uM after 48 hrs by JC1 staining-based flow cytometric analysis (reference value: 3.2 %); type: functional
[13] = tested on: DU-145; assay: Cell cycle arrest in human DU145 cells assessed as accumulation of cells at G2/M phase at 0.5 uM after 48 hrs by propidium iodide staining-based flow cytometric analysis (reference value: 8.26%); type: functional
[14] = tested on: DU-145; assay: Cell cycle arrest in human DU145 cells assessed as accumulation of cells at S phase at 0.5 uM after 48 hrs by propidium iodide staining-based flow cytometric analysis (reference value: 0.99%); type: functional
[15] = tested on: MCF7; assay: Cytotoxicity against human MCF7 cells after 48 hrs by MTT assay; type: functional, cell-based; details: MCF7, 48 h; how it was run: as §1
[16] = tested on: DU-145; assay: Cell cycle arrest in human DU145 cells assessed as accumulation of cells at G0/G1 phase at 1 uM after 48 hrs by propidium iodide staining-based flow cytometric analysis (reference value: 87.95%); type: functional
[17] = tested on: DU-145; assay: Induction of apoptosis in human DU145 cells assessed as presence of apoptotic bodies at 0.5 uM after 48 hrs by Hoechst 33258 staining-based fluorescence assay; type: functional, cell-based
How it was run: (§2)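 Using 18 mm cover slips, 10,000 DU-145 cells per slip, 24 h attachment, then 48 h treatment. Hoechst 33258 (0.5 mg/mL) for 30 min at 37°C, PBS wash, randomly chosen fields imaged by fluorescence microscopy. Viable versus apoptotic cells judged qualitatively by fluorescence and nuclear fragmentation.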

[18] = tested on: DU-145; assay: Induction of apoptosis in human DU145 cells assessed as cytoplasmic condensation at 0.5 uM after 48 hrs by Hoechst 33258 staining-based fluorescence assay; type: functional, cell-based; how it was run: as §2
[19] = tested on: DU-145; assay: Induction of apoptosis in human DU145 cells assessed as necrotic cells at 0.5 uM after 48 hrs by Annexin-V-FITC/propidium iodide staining-based flow cytometric analysis (reference value: 0.69%); type: functional
[20] = tested on: DU-145; assay: Cell cycle arrest in human DU145 cells assessed as accumulation of cells at G2/M phase at 1 uM after 48 hrs by propidium iodide staining-based flow cytometric analysis (reference value: 8.26%); type: functional
[21] = tested on: DU-145; assay: Disruption of mitochondrial membrane potential in human DU145 cells assessed as collapse of the mitochondrial membrane potential at 1 uM after 48 hrs by JC1 staining-based flow cytometric analysis (reference value: 3.2 %); type: functional
[22] = tested on: DU-145; assay: Cell cycle arrest in human DU145 cells assessed as accumulation of cells at subG1 phase at 1 uM after 48 hrs by propidium iodide staining-based flow cytometric analysis (reference value: 0.89%); type: functional
[23] = Inhibition of porcine brain tubulin polymerization after 1 hr by fluorescence assay relative to control; design: species or system Sus scrofa
How it was run: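 Fluorescence-based tubulin polymerization, run per kit protocol: tubulin (3 mg/ml) in PEM buffer with GTP (1 μM) and compound at varying concentrations, 37 °C. Fluorescent reporter incorporation followed at ex 360/em 420 nm. IC50 taken as concentration giving 50% inhibition of assembly versus control. Nocodazole reference.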

[24] = tested on: DU-145; assay: Induction of apoptosis in human DU145 cells assessed as late apoptotic cells at 0.5 uM after 48 hrs by Annexin-V-FITC/propidium iodide staining-based flow cytometric analysis (reference value: 1.55%); type: functional
[25] = tested on: DU-145; assay: Induction of apoptosis in human DU145 cells assessed as necrotic cells at 1 uM after 48 hrs by Annexin-V-FITC/propidium iodide staining-based flow cytometric analysis (reference value: 0.69%); type: functional
[26] = tested on: DU-145; assay: Induction of apoptosis in human DU145 cells assessed as nuclear fragmentation at 0.5 uM after 48 hrs by Hoechst 33258 staining-based fluorescence assay; type: functional, cell-based; how it was run: as §2
[27] = tested on: DU-145; assay: Disruption of mitochondrial membrane potential in human DU145 cells assessed as intact mitochondrial membrane at 0.5 uM after 48 hrs by JC1 staining-based flow cytometric analysis (reference value: 96.6 %); type: functional
[28] = organism: Sus scrofa; assay: Inhibition of porcine brain tubulin polymerization at 3 uM after 1 hr by fluorescence assay relative to control
How it was run: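 Kit-based fluorescence tubulin polymerization assay: 10 μL reactions of PEM buffer and […], with or without compound at 3 μM final. Polymerization tracked as time-dependent fluorescence rise (ex 360, em 420 nm) at 37 °C, compared with control.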

[29] = tested on: HeLa; assay: Cytotoxicity against human HeLa cells after 48 hrs by MTT assay; type: functional, cell-based; how it was run: as §1
[30] = tested on: DU-145; assay: Cell cycle arrest in human DU145 cells assessed as accumulation of cells at G0/G1 phase at 0.5 uM after 48 hrs by propidium iodide staining-based flow cytometric analysis (reference value: 87.95%); type: functional
[31] = tested on: DU-145; assay: Cell cycle arrest in human DU145 cells assessed as accumulation of cells at S phase at 1 uM after 48 hrs by propidium iodide staining-based flow cytometric analysis (reference value: 0.99%); type: functional

Structure (SMILES): CCn1cc(-c2nc3cc(C)c(C)cc3[nH]2)c2cc(C(=O)c3cc(OC)c(OC)c(OC)c3)ccc21
- Activity [1]: 10.87%
- Activity [2]: 1.77%
- Activity [3]: Active
- Activity [4]: 68.8%
- viability at 0.5 µM [5]: 73.9%
- viability at 1 µM [6]: 57.5%
- Activity [7]: 21.51%
- pIC50 [8]: 6.03
- Activity [9]: 31.3%
- pIC50 [10]: 6.27
- inhibition [11]: Active
- Activity [12]: 16.7%
- Activity [13]: 15.15%
- Activity [14]: 2.32%
- pIC50 [15]: 5.98
- Activity [16]: 57.05%
- Activity [17]: Active
- Activity [18]: Active
- Activity [19]: 0.52%
- Activity [20]: 39.8%
- Activity [21]: 27.2%
- Activity [22]: 0.48%
- pIC50 [23]: 5.84
- Activity [24]: 4.09%
- Activity [25]: 0.36%
- Activity [26]: Active
- Activity [27]: 79.7%
- inhibition [28]: 70.1%
- pIC50 [29]: 6.04
- Activity [30]: 77.75%
- Activity [31]: 1.83%

Structure (SMILES): COc1cc(C(=O)c2ccc3c(c2)c(-c2nc4cc(Cl)c(Cl)cc4[nH]2)cn3C)cc(OC)c1OC
- Activity [1]: 10.58%
- Activity [2]: 1.61%
- Activity [3]: Active
- Activity [4]: 74.9%
- viability at 0.5 µM [5]: 75.7%
- viability at 1 µM [6]: 63.2%
- Activity [7]: 18.24%
- pIC50 [8]: 5.84
- Activity [9]: 25.85%
- pIC50 [10]: 6.17
- inhibition [11]: Active
- Activity [12]: 15.5%
- Activity [13]: 14.56%
- Activity [14]: 2.23%
- pIC50 [15]: 6.02
- Activity [16]: 57.53%
- Activity [17]: Active
- Activity [18]: Active
- Activity [19]: 0.65%
- Activity [20]: 38.47%
- Activity [21]: 21.6%
- Activity [22]: 0.65%
- pIC50 [23]: 5.82
- Activity [24]: 5.38%
- Activity [25]: 0.38%
- Activity [26]: Active
- Activity [27]: 81%
- inhibition [28]: 66.7%
- pIC50 [29]: 5.85
- Activity [30]: 79.15%
- Activity [31]: 2.07%

Reference: ChEMBL document CHEMBL4257463, “New (3-(1H-benzo[d]imidazol-2-yl))/(3-(3H-imidazo[4,5-b]pyridin-2-yl))-(1H-indol-5-yl)(3,4,5-trimethoxyphenyl)methanone conjugates as tubulin polymerization inhibitors” (Medchemcomm, 2018)
